Data set [1] is described as follows: folding enthalpy; higher = less favourable; fluorescence melt of hairpins on a sequencing array, two-state fit. Conditions: sodium 0.088 M. Put shortly: (§1)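 Cy3 fluorescence of library hairpins on a sequenced MiSeq flow cell, with annealed Cy3 and quencher oligos, was imaged in 50 mM Na-HEPES pH 8.0, 25 mM NaCl in 2.5 °C steps up to 60 °C. Signals were normalised to pre-quench Cy3 and to control variants. Melting temperature and folding enthalpy came from bootstrapped two-state fits, inverse-variance combined over four replicates. Fitted temperatures were raised by 9.35 °C to match UV melts.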

A short description of data set [2]: melting temperature; fluorescence melt of hairpins on a sequencing array, two-state fit, raised by 9.35 °C to match UV melts. Particulars: sodium 0.088 M. In short, it runs like this: as §1

Turning to CGTTCGGAAACGATAACG ((((((....)))..))), in data set [1], the folding enthalpy was -30.6 kcal/mol. Moreover, in data set [2], the Tm is 36.1 °C.
On the same counts, the results for CGTTCGGAAACGATGACG ((((((....)))..))) are -20 kcal/mol and 39 °C.
Regarding CGTTGTCGGAAACGAACG (((..(((....)))))), the folding enthalpy in data set [1] was -11.6 kcal/mol. The Tm in data set [2] was determined as 35.1 °C.
Taken in the same sequence, the figures for CGTTTCGGAAACGAACG (((.(((....)))))) were -26.3 kcal/mol and 44.9 °C.
Consider CGTTTGAAAAAACG (((((....))))), for which, in data set [1], the folding enthalpy is -21.2 kcal/mol. The Tm in data set [2] amounted to 47.3 °C.
As for CTAACGAAAGTTAG (((((....))))), the folding enthalpy in data set [1] was -23.9 kcal/mol. Moreover, the Tm in data set [2] is 49.4 °C.
As to CTACCGAAAGGTAG (((((....))))), in data set [1], the folding enthalpy is -23.2 kcal/mol. Further, the Tm in data set [2] amounted to 57.9 °C.
On to CTATGGAAACATAG (((((....))))), for which the folding enthalpy in data set [1] is -15.7 kcal/mol. The Tm in data set [2] is 36.9 °C.
In the case of CTATTGAAAAATAG (((((....))))), in data set [1], the folding enthalpy is -8.21 kcal/mol. The Tm in data set [2] came to 23.4 °C.
As for CTCAAGAAATTGAG (((((....))))), in data set [1], the folding enthalpy was -12.8 kcal/mol. The Tm in data set [2] was 33.8 °C.
Regarding CTCATGAAAATGAG (((((....))))), in data set [1], the folding enthalpy is -21.3 kcal/mol. The Tm in data set [2] came out at 44.8 °C.
With CTCCAGAAATGGAG (((((....))))), the folding enthalpy in data set [1] is -18.9 kcal/mol. The Tm in data set [2] was 44.9 °C.
Taken in the same sequence, the figures for CTGCAGAAATGCAG (((((....))))) were -21 kcal/mol and 53.4 °C.
Take CTGCTGAAAAGCAG (((((....))))): the folding enthalpy in data set [1] is -22.2 kcal/mol. The Tm in data set [2] turned out to be 58.9 °C.
Consider CTGGAGAAATCCAG (((((....))))), for which the folding enthalpy in data set [1] was -27.1 kcal/mol. For the same sequence, the Tm in data set [2] worked out at 43.6 °C.
Taken in the same sequence, the figures for CTGGGGAAACCCAG (((((....))))) were -25.4 kcal/mol and 53.5 °C.
On the same counts, the results for CTGTCGAAAGACAG (((((....))))) are -21.3 kcal/mol and 67.5 °C.
On the same counts, the results for CTTCTGAAAAGAAG (((((....))))) are -14.7 kcal/mol and 43.3 °C.
With CTTGCGAAAGCAAG (((((....))))), in data set [1], the folding enthalpy was -16.9 kcal/mol. Moreover, the Tm in data set [2] was 58.8 °C.
With GAAAAACCGAAAGGTTTC (((..(((....)))))), the folding enthalpy in data set [1] is -12.4 kcal/mol. In addition, the Tm in data set [2] was 34.8 °C.
In the case of GAAAAACGAAAGTTGTTC (((.(((....))).))), the folding enthalpy in data set [1] is -19.6 kcal/mol. Further, in data set [2], the Tm is 33.6 °C.
For the sequence GAAAACCGAAAGGTATTC (((.(((....))).))), in data set [1], the folding enthalpy was -23.5 kcal/mol. In data set [2], the Tm was determined as 37.5 °C.
For the sequence GAAAACGAAAGTTCGTTC ((((((....)))..))), the folding enthalpy in data set [1] is -10.8 kcal/mol. The Tm in data set [2] came out at 25.1 °C.
On the same counts, the results for GAAAACGAAAGTTTTC ((((((....)))))) are -37.9 kcal/mol and 55 °C.
On to GAAAACGAAAGTTTTTC ((((((....))).))), for which, in data set [1], the folding enthalpy was -17.8 kcal/mol. Moreover, the Tm in data set [2] is 42.1 °C.
With GAAAAGACGAAAGTCTTC (((..(((....)))))), the folding enthalpy in data set [1] is -11.8 kcal/mol. For the same sequence, in data set [2], the Tm amounted to 35.6 °C.
Consider GAAAAGCGAAAGCTATTC (((.(((....))).))), for which, in data set [1], the folding enthalpy was -19.5 kcal/mol. Also, the Tm in data set [2] is 36.4 °C.
Regarding GAAAAGCGAAAGCTTTC (((.(((....)))))), in data set [1], the folding enthalpy is -14.2 kcal/mol. For the same sequence, the Tm in data set [2] is 43.5 °C.
On the same counts, the results for GAAACCGAAAGGTAATTC ((((((....)))..))) are -9.6 kcal/mol and 27.9 °C.
With GAAACCGAAAGGTTATTC ((((((....)))..))), in data set [1], the folding enthalpy was -12.4 kcal/mol. For the same sequence, the Tm in data set [2] stood at 29.6 °C.
Regarding GAAACGCGAAAGCGATTC (((.(((....))).))), the folding enthalpy in data set [1] was -28.3 kcal/mol. Moreover, the Tm in data set [2] came to 50.8 °C.
For the sequence GAAACGGGAAACCGTTCC (.(((((....))))).), in data set [1], the folding enthalpy was -14.6 kcal/mol. The Tm in data set [2] is 39.4 °C.
As to GAAACTGGAAACAGTTCC (.(((((....))))).), the folding enthalpy in data set [1] was -19.3 kcal/mol. In addition, the Tm in data set [2] was determined as 35.2 °C.
For the sequence GAAACTGGAAACGGTTTC (((((.(....).))))), the folding enthalpy in data set [1] was -34.5 kcal/mol. For the same sequence, the Tm in data set [2] was found to be 44.5 °C.
In the case of GAAAGCGAAAGCTATTC ((((((....))).))), the folding enthalpy in data set [1] is -12 kcal/mol. Further, the Tm in data set [2] turned out to be 30.4 °C.
Taken in the same sequence, the figures for GAAAGCGAAAGCTGATTC ((((((....)))..))) were -19.2 kcal/mol and 42 °C.
Taken in the same sequence, the figures for GAAAGCGAAAGCTTTTC ((((((....))).))) were -12.9 kcal/mol and 47.1 °C.
As to GAAAGGGGAAACTCTTTC (((((.(....).))))), the folding enthalpy in data set [1] is -25 kcal/mol. In data set [2], the Tm came to 36.3 °C.
As for GAAATACGAAAGTAGTTC (((.(((....))).))), the folding enthalpy in data set [1] was -26.7 kcal/mol. Besides, the Tm in data set [2] amounted to 42.1 °C.
With GAAATCCGAAAGGAGTTC (((.(((....))).))), in data set [1], the folding enthalpy is -31.9 kcal/mol. Moreover, the Tm in data set [2] worked out at 49.4 °C.
With GAAATGCGAAAGCAGTTC (((.(((....))).))), the folding enthalpy in data set [1] is -33.5 kcal/mol. For the same sequence, the Tm in data set [2] stood at 52.4 °C.
Regarding GAAATGGAAACATTTC ((((((....)))))), in data set [1], the folding enthalpy was -30.2 kcal/mol. Besides, in data set [2], the Tm came out at 46.7 °C.
For the sequence GAAATGGGAAACCGTTTC ((((.((....)).)))), the folding enthalpy in data set [1] is -33.4 kcal/mol. In addition, the Tm in data set [2] stood at 43.6 °C.
For the sequence GAAATTGCGAAAGCATTC (((..(((....)))))), the folding enthalpy in data set [1] is -6.33 kcal/mol. Also, in data set [2], the Tm is 23.4 °C.
With GAAATTGGAAACAGTTTC ((((.((....)).)))), the folding enthalpy in data set [1] is -26.4 kcal/mol. Moreover, the Tm in data set [2] came to 34.2 °C.
GAACACCGAAAGGTCTTC (((.(((....))).))): in data set [1], the folding enthalpy was -15.2 kcal/mol. Besides, in data set [2], the Tm is 35.2 °C.
Consider GAACACCGAAAGGTTTC (((.(((....)))))), for which, in data set [1], the folding enthalpy was -20.5 kcal/mol. Also, the Tm in data set [2] came to 37.4 °C.
GAACACCGAAAGGTTTTC (((.(((....))).))): in data set [1], the folding enthalpy was -25.1 kcal/mol. Moreover, the Tm in data set [2] was 38 °C.
GAACACGAAAGTGCTTC ((((((....))).))): the folding enthalpy in data set [1] is -20.2 kcal/mol. In addition, the Tm in data set [2] was 41.9 °C.
GAACAGAAATGTTC (((((....))))): the folding enthalpy in data set [1] was -18.1 kcal/mol. Also, the Tm in data set [2] turned out to be 41.4 °C.
Take GAACAGACGAAAGTCTTC (((..(((....)))))): in data set [1], the folding enthalpy was -9.42 kcal/mol. Also, in data set [2], the Tm was 25.6 °C.
GAACAGCGAAAGCTCTTC (((.(((....))).))): in data set [1], the folding enthalpy is -14.5 kcal/mol. Further, in data set [2], the Tm stood at 34.3 °C.
With GAACAGCGAAAGCTTTC (((.(((....)))))), the folding enthalpy in data set [1] was -12.4 kcal/mol. For the same sequence, the Tm in data set [2] came out at 33.6 °C.
GAACAGCGAAAGCTTTTC (((.(((....))).))): in data set [1], the folding enthalpy was -19.9 kcal/mol. The Tm in data set [2] was 37.8 °C.
Turning to GAACATGCGAAAGCATTC (((..(((....)))))), the folding enthalpy in data set [1] is -11 kcal/mol. For the same sequence, the Tm in data set [2] was found to be 26.6 °C.
In the case of GAACATGGAAACATGCTC ((.((((....)))).)), in data set [1], the folding enthalpy was -26.5 kcal/mol. In addition, in data set [2], the Tm is 35.3 °C.
In the case of GAACCACGAAAGTGTTC (((.(((....)))))), in data set [1], the folding enthalpy was -13.8 kcal/mol. In addition, the Tm in data set [2] was determined as 43.9 °C.
As for GAACCAGGAAACCGGTTC (((((.(....).))))), the folding enthalpy in data set [1] is -36.3 kcal/mol. Besides, in data set [2], the Tm came out at 45.1 °C.
For GAACCCCGAAAGGGTTC (((.(((....)))))), the folding enthalpy in data set [1] is -30.9 kcal/mol. For the same sequence, the Tm in data set [2] was found to be 58.9 °C.
Turning to GAACCCGAAAGGGGCTTC ((((((....)))..))), the folding enthalpy in data set [1] was -20 kcal/mol. The Tm in data set [2] turned out to be 51 °C.
With GAACCCGAAAGGGTGTTC ((((((....)))..))), in data set [1], the folding enthalpy was -11.6 kcal/mol. In data set [2], the Tm is 47.8 °C.
Taken in the same sequence, the figures for GAACCGAAAGGTTC (((((....))))) were -25.6 kcal/mol and 67.7 °C.
Regarding GAACCGCGAAAGCGTTTC (((.(((....))).))), the folding enthalpy in data set [1] is -20.5 kcal/mol. Besides, in data set [2], the Tm worked out at 42.3 °C.
As to GAACCGGGAAACCAGTTC ((((.((....)).)))), in data set [1], the folding enthalpy was -26.2 kcal/mol. Besides, in data set [2], the Tm came to 36.5 °C.
Taken in the same sequence, the figures for GAACCTGAAAAGGTTC ((((((....)))))) were -31.8 kcal/mol and 60.6 °C.
For GAACCTGGAAACAGATTC (((.(((....))).))), in data set [1], the folding enthalpy was -17.9 kcal/mol. The Tm in data set [2] is 31.9 °C.
Turning to GAACGACGAAAGTCTTTC (((.(((....))).))), the folding enthalpy in data set [1] was -24.4 kcal/mol. In addition, in data set [2], the Tm came to 39.3 °C.
On the same counts, the results for GAACGCCGAAAGGCCTTC (((.(((....))).))) are -13.1 kcal/mol and 34.5 °C.
GAACGCGAAAGCGACTTC ((((((....)))..))): the folding enthalpy in data set [1] is -13.8 kcal/mol. Moreover, in data set [2], the Tm came to 46.1 °C.
In the case of GAACGCGAAAGCGCATTC ((((((....)))..))), the folding enthalpy in data set [1] was -7.58 kcal/mol. Also, the Tm in data set [2] was found to be 25.9 °C.
Take GAACGCGAAAGCGCCTTC ((((((....)))..))): in data set [1], the folding enthalpy was -11.1 kcal/mol. Further, the Tm in data set [2] worked out at 35.8 °C.
On to GAACGCGAAAGCGCTTC ((((((....))).))), for which the folding enthalpy in data set [1] was -14.3 kcal/mol. Besides, the Tm in data set [2] amounted to 48.6 °C.
GAACGCGAAAGCGGTTTC ((((((....)))..))): the folding enthalpy in data set [1] is -10.8 kcal/mol. Moreover, the Tm in data set [2] came out at 41.9 °C.
Turning to GAACGGCGAAAGCCCTTC (((.(((....))).))), the folding enthalpy in data set [1] was -12.4 kcal/mol. Besides, the Tm in data set [2] was 32.8 °C.
